Published values pooled from the literature.
Each line is one published result; the experiments were not run side by side.
Target: Serine/threonine-protein kinase SIK2 (SIK2, Homo sapiens, UniProt Q9H0K1)

`CN(c1nccc(-c2cnn3ncccc23)n1)C1CC1` has a remaining binding of 100% (binding; 1 µM).
The remaining binding of `C[C@@H](c1cccc(C#N)c1)n1cc(Cl)cc(C(N)=O)c1=N` is reported as 100% (cell-free assay, competition with immobilised ligand; 1 µM).
For `O=C(Nc1c[nH]nc1C(=O)NC1CCNCC1)c1cc(F)cc(F)c1`, the remaining binding was 100% (binding, competition with immobilised ligand; 1 µM).
`COc1cc(-c2cn(C3CCc4c(F)cccc4N(CC(F)(F)F)C3=O)nn2)ccc1-n1cnc(C)c1` (stereo not shown) has a remaining binding of 100% (cell-free assay, competition with immobilised ligand; 1 µM).
The remaining binding of `O=C(c1ccc(Nc2ncc(Cl)c(-c3cc4ccccc4s3)n2)cc1)N1CCC(N2CCCC2)CC1` is reported as 27% (binding, competition with immobilised ligand; 1 µM).
For `CN(CCCC(F)(F)F)c1nccc(-c2cnn3ncccc23)n1`, the remaining binding was 99% (binding; 1 µM).
The remaining binding of `CCN1CCN(Cc2ccc(C(=O)Nc3ccc(C)c(Oc4ccc5c(c4)CC(=O)N5)c3)cc2C(F)(F)F)CC1` is reported as 80% (binding, competition with immobilised ligand; 1 µM).
The remaining binding of `N[C@H]1CCN(c2nccc(-c3cnn4ncccc34)n2)C1` is reported as 87% (binding; 1 µM).
`O=S(=O)(NC1CCC(c2cc(F)ccc2F)(S(=O)(=O)c2ccc(Cl)cc2)CC1)C(F)(F)F` (stereo not shown) has a remaining binding of 100% (cell-free assay, competition with immobilised ligand; 1 µM).
For `Cc1cnn2ncc(-c3ccnc(N(C)C)n3)c2c1`, the remaining binding was 100% (binding; 1 µM).
The remaining binding of `CNC(=O)c1ccc(Nc2ncc(C(F)(F)F)c(NCc3nccnc3N(C)S(C)(=O)=O)n2)cc1` is reported as 100% (cell-free assay, competition with immobilised ligand; 0.1 µM).
For `F[C@@H]1CCN(c2nccc(-c3cnn4ncccc34)n2)C1`, the remaining binding was 100% (binding; 1 µM).
The remaining binding of `CC(=O)Nc1c(C(C)=O)c(=O)n(C)c2nc(-c3ccc(Cl)cc3Cl)c(-c3ccc(Cl)cc3)cc12` is reported as 100% (cell-free assay, competition with immobilised ligand; 1 µM).
`Cc1cnc(Nc2ccc(C(=O)N3CCC(N4CCCC4)CC3)cc2)nc1-c1cc2ccccc2s1` gave a remaining binding of 16% (binding, competition with immobilised ligand; 1 µM).
`COc1ncc2cc3ccccc3nc2c1C#N` has a remaining binding of 94% (cell-free assay, competition with immobilised ligand; 5 µM).
`CC(C)CC(=O)N1CCc2nc(-c3ccc(Br)cc3)nc(N(C)Cc3ccccc3)c2C1` gave a remaining binding of 100% (cell-free assay, competition with immobilised ligand; 0.1 µM).
For `COc1ccnn2ncc(-c3ccnc(N(C)C)n3)c12`, the remaining binding was 92% (binding; 1 µM).
For `FC(F)(F)Oc1cccc(-c2cnc3ccc(-c4ccncc4)nn23)c1`, the remaining binding was 52% (binding, competition with immobilised ligand; 5 µM).
For `COc1cnc(Nc2cccc(S(N)(=O)=O)c2)nc1N1CCN(c2ccccc2)CC1`, the remaining binding was 100% (binding, competition with immobilised ligand; 1 µM).
The remaining binding of `CN1CCN(c2cnc3c(C4CCN(C(=O)c5ccc(OC(F)(F)F)cc5N)CC4)ncnc3c2)CC1` is reported as 100% (cell-free assay, competition with immobilised ligand; 1 µM).
With `CN(C)c1nccc(-c2cnc3ncccn23)n1` the remaining binding was 100% (binding; 1 µM).
The remaining binding of `O=C(c1ccc(Nc2ncc(Cl)c(-c3ccc(Cl)s3)n2)cc1)N1CCC(N2CCCC2)CC1` is reported as 21% (binding, competition with immobilised ligand; 1 µM).
